16 molecules from ChEMBL document CHEMBL4177753, “Structural Modification of Natural Product Ganomycin I Leading to Discovery of a α-Glucosidase and HMG-CoA Reductase Dual Inhibitor Improving Obesity and Metabolic Dysfunction in Vivo” (J Med Chem, 2018) can be followed below.

The source made the active and inactive calls. The rule behind the calls is not given here.

Test [1] can be described thus: Inhibition of rat small intestinal mucosal alpha-glucosidase using p-nitrophenyl-alpha-D-glucopyranoside as substrate after 40 mins by colorimetric method. Put shortly: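 Rat small intestinal mucosal α-glucosidase; several compound concentrations, each run three times in parallel; phosphate-buffer control replaces compound, blank replaces enzyme. Absorbance at 405 nm; % inhibition = blank-corrected OD of test versus control; IC50 derived from the concentration gradient.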

Test [2] relates to Mus musculus. The experiment in a line: Antiobesity activity in C57BL/6J DIO mouse assessed as reduction in LEE index at 3 mg/kg administered daily via oral gavage for 5 weeks. The format is functional, organism-based. A digest of the protocol: (§1)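 Male C57BL/6J mice on high-fat diet, n = 8 per group, grouped by blood glucose and body weight. Daily oral gavage at 0.3, 1.0 or 3.0 mg/kg in soybean vehicle for 5 weeks. Vehicle groups were on normal diet and on high-fat diet.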

Test [3] deals with Mus musculus. The experiment in a line: Antiobesity activity in C57BL/6J DIO mouse assessed as reduction in weight gain at 3 mg/kg administered daily via oral gavage for 5 weeks relative to vehicle-treated control. The format is functional. Put shortly:
as §1

The subject of test [4] is Mus musculus. The test can be described thus: Antiobesity activity in C57BL/6J DIO mouse assessed as reduction in cumulative food intake at 3 mg/kg administered daily via oral gavage for 5 weeks. The format is functional, organism-based. Put shortly:
as §1

The target in test [5] is T1, 3-hydroxy-3-methylglutaryl-coenzyme A reductase (Sus scrofa, UniProt Q1W675).
T1 sequence (Q1W675 whole entry): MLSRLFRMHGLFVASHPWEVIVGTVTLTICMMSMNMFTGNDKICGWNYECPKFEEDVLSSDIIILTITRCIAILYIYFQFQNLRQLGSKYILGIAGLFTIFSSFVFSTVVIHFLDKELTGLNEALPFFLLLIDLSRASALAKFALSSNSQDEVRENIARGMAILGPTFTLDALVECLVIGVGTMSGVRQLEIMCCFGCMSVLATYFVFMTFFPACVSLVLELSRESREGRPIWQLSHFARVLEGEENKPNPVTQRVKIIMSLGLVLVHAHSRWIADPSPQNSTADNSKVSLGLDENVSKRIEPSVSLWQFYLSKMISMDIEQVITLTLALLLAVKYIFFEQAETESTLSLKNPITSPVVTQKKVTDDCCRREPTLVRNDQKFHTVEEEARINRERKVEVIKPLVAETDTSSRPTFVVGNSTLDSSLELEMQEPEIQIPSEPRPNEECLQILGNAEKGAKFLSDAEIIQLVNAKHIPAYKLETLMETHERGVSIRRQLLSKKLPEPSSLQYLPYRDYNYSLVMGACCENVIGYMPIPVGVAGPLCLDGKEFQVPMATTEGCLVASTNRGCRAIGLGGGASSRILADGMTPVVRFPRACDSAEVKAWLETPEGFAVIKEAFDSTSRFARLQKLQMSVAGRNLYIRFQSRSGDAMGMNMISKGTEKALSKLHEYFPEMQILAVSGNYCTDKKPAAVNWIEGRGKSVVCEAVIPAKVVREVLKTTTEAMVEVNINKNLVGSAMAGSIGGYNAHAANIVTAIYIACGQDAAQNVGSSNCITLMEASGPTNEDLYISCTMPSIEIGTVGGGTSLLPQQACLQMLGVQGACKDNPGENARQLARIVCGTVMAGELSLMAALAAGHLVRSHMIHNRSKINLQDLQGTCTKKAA
The experiment in a line: (§2) Inhibition of pig liver microsomal HMG-CoA reductase by colorimetric method. A digest of the protocol:
(§3)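 Pig liver microsomal HMG-CoA reductase; compounds tested at several concentrations, each in triplicate; control uses phosphate buffer instead of compound, blank uses buffer instead of enzyme. Absorbance read at 405 nm; % inhibition from blank-corrected OD of test versus control; IC50 fitted from the inhibition-concentration series.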
Background: Microsomes from liver hold many membrane-bound enzymes, among them those of drug oxidation.

The target in test [6] is T2, 3-hydroxy-3-methylglutaryl-coenzyme A reductase (Sus scrofa) (UniProt Q1W675).
T2 sequence (whole entry): T1 sequence (Q1W675 whole entry)
The test is described as §2. A digest of the protocol: as §3

Test [7] in a line: Inhibition of rat small intestinal mucosal alpha-glucosidase using p-nitrophenyl-alpha-D-glucopyranoside as substrate by HPLC method. A digest of the protocol:
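Rat intestinal α-glucosidase; after incubation the product 4-nitrophenol is quantified at once by HPLC (gradient from 20% acetonitrile in water with 0.1‰ TFA to 100% acetonitrile over 10 min). Each concentration run 3 times in parallel; % inhibition from peak areas versus control minus control blank; IC50 from the concentration series.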

Consider `CC(C)=CCC/C(C)=C/CCC1=C[C@H](c2cc(O)ccc2O)OC1=O`, for which, in test [1], 0.38 µM corresponded to half-maximal inhibition (IC50).
In test [1], `C[C@H]1O[C@H](O[C@H]2[C@H](O)[C@@H](O)[C@@H](O[C@H]3[C@H](O)[C@@H](O)C(O)O[C@@H]3CO)O[C@@H]2CO)[C@H](O)[C@@H](O)[C@@H]1N[C@H]1C=C(CO)[C@@H](O)[C@H](O)[C@H]1O` (stereo partly drawn) [ACARBOSE] returned an IC50 of 1.26 µM. For the same molecule, the outcome in test [2], in test [3] and in test [4] was inactive.
As to `CC(C)=CCC/C(C)=C/CCC1=C[C@H](c2ccc3ccccc3c2)OC1=O`, the IC50 is 5.98 µM in test [1] and 49.8 µM in test [5]. Also, the inhibition result in test [6] was “Dose-dependent effect”.
As for `CC(C)=CCC/C(C)=C/CCC1=C[C@H](c2ccc(C)cc2)OC1=O`, the IC50 came to 0.29 µM in test [1], 0.23 µM in test [7] and 18.1 µM in test [5]. In addition, the inhibition entry in test [6] was “Dose-dependent effect”.
For the molecule `COCOc1ccccc1[C@H]1C=C(CC/C=C(\C)CCC=C(C)C)C(=O)O1`, the figures for the IC50 in test [1] and in test [5] were 19.3 µM and 8.9 µM, respectively. The inhibition result in test [6] was “Dose-dependent effect”.
Consider `COc1ccc(OC)c([C@H]2C=C(CC/C=C(\C)CCC=C(C)C)C(=O)O2)c1`, for which the IC50 in test [1] amounted to 12.1 µM; in test [5], 13.2 µM. Further, the inhibition entry in test [6] was “Dose-dependent effect”.
For `CC(C)=CCC/C(C)=C/CCC1=C[C@H](c2ccccc2[N+](=O)[O-])OC1=O` the same measures were 0.26 µM, 18.9 µM and “Dose-dependent effect”.
For `CC(C)=CCC/C(C)=C/CCC1=C[C@H](c2cc(F)c(F)c(F)c2)OC1=O` the same measures were 2.04 µM, 38.2 µM and “Dose-dependent effect”.
As to `COc1ccc([C@H]2C=C(CC/C=C(\C)CCC=C(C)C)C(=O)O2)cc1`, the IC50 came to 21.7 µM in test [1] and 6.21 µM in test [5]. Moreover, the inhibition result in test [6] was “Dose-dependent effect”.
For `CC(C)=CCC/C(C)=C/CCC1=C[C@H](c2ccccc2O)OC1=O` the same measures were 2.27 µM, 6.76 µM and “Dose-dependent effect”.
The molecule `CC(C)c1c(C(=O)Nc2ccccc2)c(-c2ccccc2)c(-c2ccc(F)cc2)n1CC[C@@H](O)C[C@@H](O)CC(=O)O` [ATORVASTATIN] had an IC50 in test [5] of 0.93 µM.
Regarding `CCc1ccc([C@H]2C=C(CC/C=C(\C)CCC=C(C)C)C(=O)O2)cc1`, the IC50 in test [1] came out at 0.17 µM; in test [7], 0.16 µM; in test [5], 14.2 µM. Further, the inhibition entry in test [6] was “Dose-dependent effect”.
For the molecule `CC(C)=CCC/C(C)=C/CCC1=C[C@H](c2cc(F)ccc2F)OC1=O`, the IC50 amounted to 1.59 µM in test [1] and 25.1 µM in test [5]. Also, the inhibition result in test [6] was “Dose-dependent effect”.
For `CC(C)=CCC/C(C)=C/CCC1=C[C@H](c2ccc([N+](=O)[O-])cc2)OC1=O` the same measures were 5.11 µM, 7.43 µM and “Dose-dependent effect”.
`CC(C)=CCC/C(C)=C/CCC1=C[C@H](c2ccc(C(C)C)cc2)OC1=O`: the IC50 in test [1] stood at 32.8 µM; in test [7], 28.7 µM; in test [5], 112 µM. Also, the inhibition result in test [6] was “Dose-dependent effect”.
`CC(C)=CCC/C(C)=C/CCC1=C[C@H](c2ccccc2)OC1=O`: the IC50 in test [1] is 1.24 µM; in test [5] it was 16.5 µM. Also, the inhibition result in test [6] was “Dose-dependent effect”.

One may read the IC50 as the concentration that inhibits the measured activity by half.
